# Tests used:
# Human betaherpesvirus 5 [1] = experiment: Antiviral activity against human cytomegalovirus AD-169 infected in human HEL cells assessed as inhibition of virus-induced cytopathic effect; assay type: functional, cell-based; settings: Human betaherpesvirus 5, AD-169, HEL
# Method in brief: (§1)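 Confluent HEL fibroblast monolayers were inoculated in 96-well plates with 100 CCID50 of virus in the presence of serially varied compound concentrations. Cytopathicity was scored once untreated infected controls reached full CPE.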
# [2] = tested on: Human immunodeficiency virus 1; experiment: Antiviral activity against HIV1 X4LAI.04 infected in human MT4 cells assessed as decrease in viral replication by p24gag-based luminex assay; assay type: functional, cell-based; settings: Human immunodeficiency virus 1, X4LAI.04, MT4
# Method in brief: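 10^6 MT-4 cells were infected with HIV-1 X4LAI.04 (7 ng p24) for 2 h at 37 °C, then washed with PBS and resuspended. Compounds were added and cultures were kept 3 days at 37 °C. Supernatant p24 was measured by bead-based Luminex. Inhibition was calculated as (1 − p24 treated/p24 untreated) × 100, and EC50 was derived from it.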
# MT4 = experiment: Cytotoxicity against human MT4 cells assessed as reduction in cell viability by cell counting method; assay type: cell-based
# Method in brief: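 MT-4 cultures, untreated or treated, were assessed with an automated cell counter using propidium iodide staining to enumerate total and dead cells.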
# Human alphaherpesvirus 1 [3] = experiment: Antiviral activity against Herpes simplex virus 1 KOS infected in human HEL cells assessed as inhibition of virus-induced cytopathic effect; assay type: functional, cell-based; settings: Human alphaherpesvirus 1, KOS; method in brief: as §1
# Human alphaherpesvirus 2 = experiment: Antiviral activity against Herpes simplex virus 2 G infected in human HEL cells assessed as inhibition of virus-induced cytopathic effect; assay type: functional, cell-based; settings: Human alphaherpesvirus 2, strain G; method in brief: as §1
# Human alphaherpesvirus 1 [4] = experiment: Antiviral activity against ACV-resistant thymidine kinase deficient Herpes simplex virus 1 KOS infected in human HEL cells assessed as inhibition of virus-induced cytopathic effect; assay type: functional, cell-based; settings: Human alphaherpesvirus 1, KOS; method in brief: as §1
# [5] = Cytotoxicity against human HEL cells assessed as alteration to cell morphology by microscopic analysis; assay type: cell-based
# Method in brief: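 Minimal cytotoxic concentration is the compound concentration giving a microscopically visible alteration of HEL cell morphology, scored in the antiviral assay cultures.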
# Human betaherpesvirus 5 [6] = experiment: Antiviral activity against human cytomegalovirus Davis infected in human HEL cells assessed as inhibition of virus-induced cytopathic effect; assay type: functional, cell-based; settings: Human betaherpesvirus 5, Davis; method in brief: as §1
# Human alphaherpesvirus 3 [7] = experiment: Antiviral activity against Varicella-Zoster virus OKA infected in human HEL cells assessed as inhibition of virus-induced cytopathic effect; assay type: functional, cell-based; settings: Human alphaherpesvirus 3, strain Oka vaccine
# Method in brief: (§2)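 Confluent HEL fibroblast cultures were inoculated with 20 PFU of VZV in the presence of varying compound concentrations. Plaque formation was recorded once untreated infected controls reached completion.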
# Human alphaherpesvirus 3 [8] = experiment: Antiviral activity against thymidine kinase deficient Varicella-Zoster virus 07-1 infected in human HEL cells assessed as inhibition of virus-induced cytopathic effect; assay type: functional, cell-based; settings: Human alphaherpesvirus 3, 07-1, HEL; method in brief: as §2
# HEL = experiment: Cytotoxicity against human HEL cells assessed as cell growth inhibition by cell counting method; assay type: cell-based
# CCRF-CEM = experiment: Cytostatic activity human CEM cells assessed as reduction in cell viability after 72 hrs by cell counting method; assay type: cell-based; settings: ccrf-cem, 72 h
# Method in brief: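 (5–7.5) × 10^? CEM cells per well were grown with compound for 72 h at 37 °C under humidified CO2. Cells were counted in a Coulter counter.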
SMILES,EC50 (Human betaherpesvirus 5 [1]),EC50 [2],IC50 (MT4),EC50 (Human alphaherpesvirus 1 [3]),EC50 (Human alphaherpesvirus 2),EC50 (Human alphaherpesvirus 1 [4]),MCC [5],EC50 (Human betaherpesvirus 5 [6]),EC50 (Human alphaherpesvirus 3 [7]),EC50 (Human alphaherpesvirus 3 [8]),CC50 (HEL),CC50 (CCRF-CEM)
C[C@H](NP(=O)(OCC(CO)OCn1cnc2c(=O)[nH]c(N)nc21)Oc1ccccc1)C(=O)OCc1ccccc1 (stereo not given in full),7.9 µM,17 µM,20 µM,0.6 µM,3 µM,3 µM,> 100 µM,5 µM,7.3 µM,3.2 µM,≥ 81 µM,–
C[C@H](NP(=O)(OCC(CCn1cnc2c(=O)[nH]c(N)nc21)COP(=O)(N[C@@H](C)C(=O)OCc1ccccc1)Oc1cccc2ccccc12)Oc1cccc2ccccc12)C(=O)OCc1ccccc1 (stereo not given in full),> 50 µM,–,–,> 100 µM,> 100 µM,> 100 µM,50 to 100 µM,> 50 µM,13.5 µM,> 50 µM,> 100 µM,> 10 µM
C[C@H](NP(=O)(OCC(CCn1cnc2c(=O)[nH]c(/N=C/N(C)C)nc21)COP(=O)(N[C@@H](C)C(=O)OCc1ccccc1)Oc1cccc2ccccc12)Oc1cccc2ccccc12)C(=O)OCc1ccccc1 (stereo not given in full),> 20 µM,3.2 µM,4 µM,> 100 µM,> 100 µM,> 100 µM,50 to 100 µM,> 20 µM,8.8 µM,11.7 µM,19 µM,19 µM
CC(C)OC(=O)[C@H](C)NP(=O)(OCC(COP(=O)(N[C@@H](C)C(=O)OC(C)C)Oc1cccc2ccccc12)OCn1cnc2c(=O)[nH]c(N)nc21)Oc1cccc2ccccc12 (stereo not given in full),16.3 µM,8.5 µM,6 µM,1.2 µM,1.4 µM,≥ 73 µM,≥ 100 µM,2.7 µM,4.2 µM,1.1 µM,> 50 µM,> 100 µM
C[C@H](NP(=O)(OCC(COP(=O)(N[C@@H](C)C(=O)OCc1ccccc1)Oc1ccccc1)OCn1cnc2c(=O)[nH]c(N)nc21)Oc1ccccc1)C(=O)OCc1ccccc1 (stereo not given in full),44.7 µM,30 µM,> 150 µM,3 µM,2.5 µM,14.5 µM,> 100 µM,–,23.3 µM,21.3 µM,> 100 µM,159 µM
CC(C)(NP(=O)(OCC(COP(=O)(NC(C)(C)C(=O)OCc1ccccc1)Oc1cccc2ccccc12)OCn1cnc2c(=O)[nH]c(N)nc21)Oc1cccc2ccccc12)C(=O)OCc1ccccc1 (stereo not given),≥ 44.9 µM,> 150 µM,> 150 µM,0.3 µM,0.9 µM,1.6 µM,50 to 100 µM,50 µM,13.6 µM,7.2 µM,> 100 µM,> 20 µM
CC(C)(NP(=O)(OCC(CO)CCn1cnc2c(=O)[nH]c(N)nc21)Oc1ccccc1)C(=O)OCc1ccccc1 (stereo not given),> 50 µM,68 µM,> 150 µM,29 µM,39 µM,100 µM,50 to 100 µM,> 50 µM,> 50 µM,> 50 µM,> 50 µM,252 µM
C[C@H](NP(=O)(OCC(COP(=O)(N[C@@H](C)C(=O)OCc1ccccc1)Oc1cccc2ccccc12)SCn1cnc2c(=O)[nH]c(/N=C/N(C)C)nc21)Oc1cccc2ccccc12)C(=O)OCc1ccccc1 (stereo not given in full),> 50 µM,9 µM,4 µM,> 100 µM,> 100 µM,> 100 µM,50 to 100 µM,> 50 µM,> 20 µM,> 20 µM,30 µM,17 µM
CC(C)(NP(=O)(OCC(COP(=O)(NC(C)(C)C(=O)OCc1ccccc1)Oc1ccccc1)OCn1cnc2c(=O)[nH]c(N)nc21)Oc1ccccc1)C(=O)OCc1ccccc1 (stereo not given),50 µM,10 µM,13 µM,1.5 µM,2.5 µM,1.5 µM,> 50 µM,23.6 µM,21.7 µM,8.3 µM,82 µM,47 µM
CC(C)(NP(=O)(OCC(CO)OCn1cnc2c(=O)[nH]c(N)nc21)Oc1cccc2ccccc12)C(=O)OCc1ccccc1 (stereo not given),6.6 µM,10 µM,26 µM,0.6 µM,0.85 µM,1.4 µM,50 to 100 µM,4.9 µM,13 µM,> 50 µM,> 100 µM,> 100 µM
CC(C)(NP(=O)(OCC(CCn1cnc2c(=O)[nH]c(N)nc21)COP(=O)(NC(C)(C)C(=O)OCc1ccccc1)Oc1ccccc1)Oc1ccccc1)C(=O)OCc1ccccc1 (stereo not given),> 50 µM,19 µM,30 µM,> 100 µM,> 100 µM,> 100 µM,50 to 100 µM,> 50 µM,10.3 µM,20.6 µM,> 100 µM,100 µM
CC(C)(NP(=O)(OCC(CO)OCn1cnc2c(=O)[nH]c(N)nc21)Oc1ccccc1)C(=O)OCc1ccccc1 (stereo not given),38.6 µM,> 150 µM,> 150 µM,0.09 µM,0.3 µM,0.15 µM,50 to 100 µM,15.8 µM,7.3 µM,3.3 µM,> 100 µM,> 100 µM
C[C@H](NP(=O)(OCC(CCn1cnc2c(=O)[nH]c(N)nc21)COP(=O)(N[C@@H](C)C(=O)OCc1ccccc1)Oc1ccccc1)Oc1ccccc1)C(=O)OCc1ccccc1 (stereo not given in full),> 50 µM,8 µM,10 µM,> 100 µM,> 100 µM,> 100 µM,50 to 100 µM,> 50 µM,16.3 µM,41.5 µM,≥ 100 µM,76 µM
CC(C)(NP(=O)(OCC(CCn1cnc2c(=O)[nH]c(N)nc21)COP(=O)(NC(C)(C)C(=O)OCc1ccccc1)Oc1cccc2ccccc12)Oc1cccc2ccccc12)C(=O)OCc1ccccc1 (stereo not given),> 50 µM,> 150 µM,> 150 µM,> 20 µM,> 20 µM,> 20 µM,50 to 100 µM,> 50 µM,> 50 µM,> 50 µM,> 100 µM,> 250 µM
CC(C)(NP(=O)(OCC(CO)CCn1cnc2c(=O)[nH]c(N)nc21)Oc1cccc2ccccc12)C(=O)OCc1ccccc1 (stereo not given),> 50 µM,95 µM,100 µM,75 µM,52 µM,> 100 µM,50 to 100 µM,> 50 µM,20.9 µM,> 50 µM,> 100 µM,–
C[C@H](NP(=O)(OCC(CCn1cnc2c(Cl)nc(N)nc21)COP(=O)(N[C@@H](C)C(=O)OCc1ccccc1)Oc1ccccc1)Oc1ccccc1)C(=O)OCc1ccccc1 (stereo not given in full),> 100 µM,7 µM,20 µM,> 100 µM,> 100 µM,> 100 µM,> 100 µM,> 100 µM,44 µM,44.1 µM,4 µM,14 µM
C[C@H](NP(=O)(OCC(COP(=O)(N[C@@H](C)C(=O)OCc1ccccc1)Oc1cccc2ccccc12)OCn1cnc2c(=O)[nH]c(N)nc21)Oc1cccc2ccccc12)C(=O)OCc1ccccc1 (stereo not given in full),27.4 µM,–,> 150 µM,1.3 µM,2.5 µM,2.5 µM,50 to 100 µM,11.2 µM,6.2 µM,4.1 µM,> 100 µM,–
C[C@H](NP(=O)(OCC(CCn1cnc2c(=O)[nH]c(/N=C/N(C)C)nc21)COP(=O)(N[C@@H](C)C(=O)OCc1ccccc1)Oc1ccccc1)Oc1ccccc1)C(=O)OCc1ccccc1 (stereo not given in full),> 50 µM,9 µM,10 µM,> 100 µM,> 100 µM,> 100 µM,50 to 100 µM,> 50 µM,29.8 µM,28.6 µM,47 µM,21 µM
Nc1nc2c(ncn2COCCO)c(=O)[nH]1 [ACYCLOVIR],–,–,–,–,–,–,–,–,–,–,787 µM,–

# From ChEMBL document CHEMBL4017507 (J Med Chem, 2017)
